# Measured values: ChEMBL document CHEMBL3044558, “Structure-activity relationship development of dihaloaryl triazole compounds as insecticides and acaricides. 1. Phenyl thiophen-2-yl triazoles” (2007)
# Activity calls are given as the source filed them. The calls are words filed in the database; no cut-off is given here.
# Columns and labels:
# Trichoplusia ni [1] = assay: Insecticidal activity against Trichoplusia ni (cabbage looper) second-instar larvae infested on 400 ppm compound pre-treated cabbage leaf disk assessed as insect mortality measured 5 days post compound treatment under green house conditions; format: functional; settings: at 400 ppm
# Bemisia tabaci [2] = tested on: Bemisia tabaci
# Aphis gossypii [3] = assay: Insecticidal activity against Aphis gossypii (cotton aphid) infested one week old Crookneck squash plants assessed as insect mortality at 50 ppm measured after 3 days post compound application under green house conditions; format: functional; settings: 72 h
# Spodoptera exigua [4] = assay: Insecticidal activity against Spodoptera exigua second-instar larvae feeded on 25 ppm compound treated lepidopteran diet assessed as insect mortality measured 5 days post compound treatment under green house conditions; format: functional
# Trichoplusia ni [5] = assay: Insecticidal activity against Trichoplusia ni (cabbage looper) second-instar larvae infested on 25 ppm compound pre-treated cabbage leaf disk assessed as insect mortality measured 5 days post compound treatment under green house conditions; format: functional
# Method in brief: (§1)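 Leaf disks treated, air-dried and placed singly in cups. Cotton cotyledon disks each get one second-instar tobacco budworm larva; cabbage leaf disks each get one second-instar cabbage looper larva. Cups are capped and held in a growth chamber at 25 °C, 50-55% RH, 14 h light/10 h dark for 5 days.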
# Myzus persicae = assay: Insecticidal activity against Myzus persicae (green peach aphid) assessed as insect mortality at 50 ppm; format: functional
# Spodoptera exigua [6] = assay: Insecticidal activity against Spodoptera exigua second-instar larvae feeded on 400 ppm compound treated lepidopteran diet assessed as insect mortality measured 5 days post compound treatment under green house conditions; format: functional; settings: at 400 ppm
# Heliothis virescens [7] = assay: Insecticidal activity against Heliothis virescens (tobacco budworm) second-instar larvae infested on 400 ppm compound pre-treated cotton cotyledon disk assessed as insect mortality measured 5 days post compound treatment under green house conditions; format: functional
# Tetranychus urticae = assay: Insecticidal activity against female Tetranychus urticae (two-spotted spider mite) infested cotton leaf disks followed by 2.5 ppm compound spraying after oviposit assessed as insect mortality measured after 6 days post compound application under green house conditions; format: functional; settings: foliar, 144 h
# Aphis gossypii [8] = assay: Insecticidal activity against Aphis gossypii (cotton aphid) infested one week old Crookneck squash plants assessed as insect mortality measured after 3 days post compound application under green house conditions; format: functional; settings: for LC50: Aphis gossypii, 72 h
# Heliothis virescens [9] = assay: Insecticidal activity against Heliothis virescens (tobacco budworm) second-instar larvae infested on 25 ppm compound pre-treated cotton cotyledon disk assessed as insect mortality measured 5 days post compound treatment under green house conditions; format: functional; method in brief: as §1
# Aphis gossypii [10] = tested on: Aphis gossypii
# Bemisia tabaci [11] = assay: Insecticidal activity against Bemisia tabaci (sweet potato whitefly) second-instar larvae infested five weeks old cotton plants followed by compound 250 ppm compound spraying after insect oviposit assessed as insect mortality measured 13 days post compound treatment under green house conditions; format: functional
SMILES,mortality (Trichoplusia ni [1]) [%],mortality (Bemisia tabaci [2]),mortality at 50 ppm (Aphis gossypii [3]) [%],mortality (Spodoptera exigua [4]) [%],mortality (Trichoplusia ni [5]) [%],LC50 (Myzus persicae) [µg/mL],mortality (Spodoptera exigua [6]) [%],mortality (Heliothis virescens [7]) [%],mortality at 2.5 ppm (Tetranychus urticae) [%],LC50 (Aphis gossypii [8]) [µg/mL],mortality (Heliothis virescens [9]) [%],mortality (Aphis gossypii [10]),mortality (Bemisia tabaci [11]) [%],LC90 (Aphis gossypii [8]) [ppm]
Cc1cc(-c2ccc(Cl)cc2F)sc1-c1nc(-c2c(F)cccc2Cl)nn1C,90,inactive,< 50,0,40,91,70,90,90,4.93,20,–,–,–
Cc1cc(-c2ccc(F)c(Cl)c2)sc1-c1nc(-c2c(F)cccc2Cl)nn1C,90,inactive,–,0,60,55,80,90,60,9.28,0,inactive,–,–
Cc1cc(-c2ccc(F)c(F)c2)sc1-c1nc(-c2c(F)cccc2Cl)nn1C,90,–,< 50,0,40,88,90,90,60,4.41,20,–,90,22.3
